Measurements reported in ChEMBL document CHEMBL4130378, “Discovery of pentacyclic triterpene 3β-ester derivatives as a new class of cholesterol ester transfer protein inhibitors” (Eur J Med Chem, 2017).
Each block holds one compound with its values, some of them ahead of it.

Assays:
[1] = biological target: T1, Cholesteryl ester transfer protein (Homo sapiens, UniProt P11597); assay: Inhibition of recombinant human CETP after 3 hrs using fluorescent cholesteryl containing HDL after 3 hrs by fluorescence assay
T1 sequence (P11597 whole entry): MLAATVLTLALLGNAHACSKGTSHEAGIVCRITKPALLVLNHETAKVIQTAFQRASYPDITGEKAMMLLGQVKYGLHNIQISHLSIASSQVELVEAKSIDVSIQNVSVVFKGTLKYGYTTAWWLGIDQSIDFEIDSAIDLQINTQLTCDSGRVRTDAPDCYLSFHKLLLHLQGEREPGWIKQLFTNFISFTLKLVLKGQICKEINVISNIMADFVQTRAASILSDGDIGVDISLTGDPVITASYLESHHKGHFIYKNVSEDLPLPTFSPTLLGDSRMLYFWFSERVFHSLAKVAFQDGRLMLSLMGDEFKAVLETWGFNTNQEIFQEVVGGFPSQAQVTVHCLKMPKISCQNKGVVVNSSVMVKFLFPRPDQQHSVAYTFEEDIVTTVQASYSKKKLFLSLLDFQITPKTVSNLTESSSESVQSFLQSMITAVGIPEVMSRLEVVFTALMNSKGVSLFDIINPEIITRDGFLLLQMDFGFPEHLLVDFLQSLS

Mus musculus [2] = assay: Hypolipidemic activity in transgenic ap2-CETPTg mouse model assessed as reduction in plasma LDL cholesterol levels at 30 mg/kg, po qd for 14 days measured 2 hrs post dose on day 14 by automated lipid analyzer relative to control; format: functional; parameters: scale not given: the % may be the effect or the level left
Method in brief: (§1)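 ap2-CETPTg mice, which express human CETP in adipose tissue. Oral 30 mg/kg once daily for two weeks in DMSO/cremophor/saline 3:4:93. Retro-orbital blood drawn 2 h after the day-14 dose. HDL-C, LDL-C, TG and TC measured on an automated lipid analyzer, mean ± SD (n ≥ 6), versus control group.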

[3] = Octanol-water partition coefficient, log P of the compound at pH 7.4 by HPLC based shake flask method; format: physicochemical
Mus musculus [4] = assay: Induction of plasma triglyceride levels in transgenic ap2-CETPTg mouse model at 30 mg/kg, po qd for 14 days measured 2 hrs post dose on day 14 by automated lipid analyzer relative to control; format: ADME, organism-based; conditions: in vivo; method in brief: as §1
Cavia porcellus [5] = assay: Hypolipidemic activity in high-fat fed guinea pig model assessed as reduction in plasma LDL cholesterol levels at 30 mg/kg administered via oral gavage as qd for 14 days measured 2 hrs post dose on day 14 relative to control; format: functional; parameters: scale not given: the % may be the effect or the level left
Method in brief: (§2)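 Male guinea pigs, 12 weeks old, fed a high-fat diet (2.5% coconut oil, 0.25% cholesterol) for two weeks. Gavage at 30 mg/kg once daily for two weeks while the diet continued. Plasma taken retro-orbitally 2 h after the day-14 dose. HDL-C, LDL-C, TG and TC reported as mean ± SD (n ≥ 6) versus the untreated high-fat model group.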

Mus musculus [6] = assay: Induction of plasma total cholesterol levels in transgenic ap2-CETPTg mouse model at 30 mg/kg, po qd for 14 days measured 2 hrs post dose on day 14 by automated lipid analyzer relative to control; format: ADME, organism-based; conditions: in vivo; method in brief: as §1
Cavia porcellus [7] = assay: Antihyperlipidemic activity in high-fat fed guinea pig model assessed as increase in plasma HDL cholesterol level at 30 mg/kg administered via oral gavage as qd for 14 days measured 2 hrs post dose on day 14 relative to control; format: functional; method in brief: as §2
Mus musculus [8] = assay: Hypolipidemic activity in transgenic ap2-CETPTg mouse model assessed as reduction in plasma total cholesterol levels at 30 mg/kg, po qd for 14 days measured 2 hrs post dose on day 14 by automated lipid analyzer relative to control; format: functional; parameters: scale not given: the % may be the effect or the level left; method in brief: as §1
Cavia porcellus [9] = assay: Toxicity in high-fat fed guinea pig model assessed as effect on systolic blood pressure at 30 mg/kg administered via oral gavage as qd for 14 days; format: organism-based; conditions: in vivo, 336 h
Cavia porcellus [10] = assay: Drug metabolism in normal fed guinea pig assessed as formation of oleanolic acid at 30 mg/kg administered via oral gavage by LC-MS/MS analysis; format: ADME, organism-based; conditions: in vivo
[11] = Tmax in normal fed guinea pig at 30 mg/kg administered via oral gavage by LC-MS/MS analysis; format: ADME, organism-based, Cavia porcellus; conditions: in vivo
[12] = Terminal half life in normal fed guinea pig at 30 mg/kg administered via oral gavage by LC-MS/MS analysis; format: ADME, organism-based, Cavia porcellus; conditions: in vivo, read-out: beta t1/2 (converted)
[13] = MRT (0 to 48 hrs) in normal fed guinea pig at 30 mg/kg administered via oral gavage by LC-MS/MS analysis; format: ADME, organism-based, Cavia porcellus; conditions: in vivo
Cavia porcellus [14] = assay: Hypolipidemic activity in high-fat fed guinea pig model assessed as reduction in plasma triglyceride levels at 30 mg/kg administered via oral gavage as qd for 14 days measured 2 hrs post dose on day 14 relative to control; format: functional; parameters: scale not given: the % may be the effect or the level left; method in brief: as §2
Cavia porcellus [15] = assay: Antihyperlipidemic activity in normal fed guinea pig model assessed as increase in plasma HDL cholesterol level at 30 mg/kg administered via oral gavage as qd for 14 days measured 2 hrs post dose on day 14 relative to control; format: functional
Method in brief: (§3)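 Male guinea pigs, 12 weeks old, on normal diet. Gavage at 30 mg/kg once daily for two weeks. Retro-orbital plasma collected 2 h after dosing on day 14. HDL-C and LDL-C reported as mean ± SD (n ≥ 6) versus vehicle control group.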

Cavia porcellus [16] = assay: Hypolipidemic activity in normal fed guinea pig model assessed as reduction in plasma LDL cholesterol levels at 30 mg/kg administered via oral gavage as qd for 14 days measured 2 hrs post dose on day 14 relative to control; format: functional; parameters: scale not given: the % may be the effect or the level left; method in brief: as §3
Mus musculus [17] = assay: Hypolipidemic activity in transgenic ap2-CETPTg mouse model assessed as reduction in plasma triglyceride levels at 30 mg/kg, po qd for 14 days measured 2 hrs post dose on day 14 by automated lipid analyzer relative to control; format: functional; parameters: scale not given: the % may be the effect or the level left; method in brief: as §1
Mus musculus [18] = assay: Antihyperlipidemic activity in transgenic ap2-CETPTg mouse model assessed as increase in plasma HDL cholesterol levels at 30 mg/kg, po qd for 14 days measured 2 hrs post dose on day 14 by automated lipid analyzer relative to control; format: functional; method in brief: as §1
[19] = Cmax in normal fed guinea pig at 30 mg/kg administered via oral gavage by LC-MS/MS analysis; format: ADME, organism-based, Cavia porcellus; parameters: dose 30 mg/kg, route oral; conditions: in vivo
[20] = MRT (0 to infinity) in normal fed guinea pig at 30 mg/kg administered via oral gavage by LC-MS/MS analysis; format: ADME, organism-based, Cavia porcellus; conditions: in vivo
[21] = Aqueous solubility of the compound; format: physicochemical; conditions: buffer
Cavia porcellus [22] = assay: Toxicity in normal fed guinea pig model assessed as effect on systolic blood pressure at 30 mg/kg administered via oral gavage as qd for 14 days; format: organism-based; conditions: in vivo, 336 h
Cavia porcellus [23] = assay: Hypolipidemic activity in high-fat fed guinea pig model assessed as reduction in plasma total cholesterol levels at 30 mg/kg administered via oral gavage as qd for 14 days measured 2 hrs post dose on day 14 relative to control; format: functional; parameters: scale not given: the % may be the effect or the level left; method in brief: as §2
[24] = AUC (0 to 48 hrs) in normal fed guinea pig at 30 mg/kg administered via oral gavage by LC-MS/MS analysis; format: ADME, organism-based, Cavia porcellus; parameters: time < 48 hr, dose 30 mg/kg, route oral; conditions: in vivo
[25] = AUC (0 to infinity) in normal fed guinea pig at 30 mg/kg administered via oral gavage by LC-MS/MS analysis; format: ADME, organism-based, Cavia porcellus; parameters: dose 30 mg/kg, route oral, time infinity; conditions: in vivo

IC50 ([1]; read-out: IC50): 3.4 µM
SMILES: C[C@H]1[C@H](C)CC[C@]2(C(=O)O)CC[C@]3(C)C(=CC[C@@H]4[C@@]5(C)CC[C@H](OC(=O)CCCC(=O)O)C(C)(C)[C@@H]5CC[C@]43C)[C@H]12

IC50 ([1]; read-out: IC50): 38 µM
SMILES: C=C(C)[C@@H]1CC[C@]2(C(=O)O)CC[C@]3(C)[C@H](CC[C@@H]4[C@@]5(C)CC[C@H](OC(=O)CCCC(=O)O)C(C)(C)[C@@H]5CC[C@]43C)[C@@H]12

logD [3]: 0.73 | Activity (Mus musculus [4]): 4.7% | Activity (Mus musculus [6]): 17.8%
SMILES: COc1cc(F)c(C(C)C)cc1-c1ccc(C(F)(F)F)cc1CN1C(=O)O[C@H](c2cc(C(F)(F)F)cc(C(F)(F)F)c2)[C@@H]1C [ANACETRAPIB]
Activity (Mus musculus [2]): 40.4% | Activity (Cavia porcellus [5]): 30.2% | Activity (Cavia porcellus [7]): 82.2%

logD [3]: 0.51
SMILES: Cc1cc(C)c2c(c1)[C@@H](N(Cc1cc(C(F)(F)F)cc(C(F)(F)F)c1)c1nnn(C)n1)CCCN2C[C@H]1CC[C@H](C(=O)O)CC1 [EVACETRAPIB]

IC50 [1]: Not Active
SMILES: CC(=O)O[C@H]1CC[C@]2(C)[C@H]3CC=C4[C@@H]5CC(C)(C)CC[C@]5(C(=O)O)CC[C@@]4(C)[C@]3(C)CC[C@H]2C1(C)C [ACETYL OLEANOLIC ACID]

logD [3]: 1.05
SMILES: CCOC(=O)N1c2ccc(C(F)(F)F)cc2[C@@H](N(Cc2cc(C(F)(F)F)cc(C(F)(F)F)c2)C(=O)OC)C[C@H]1CC [TORCETRAPIB]

IC50 ([1]; read-out: IC50): 10.3 µM
SMILES: CC1(C)CC[C@]2(C(=O)O)CC[C@]3(C)C(=C2C1)CC[C@@H]1[C@@]2(C)CC[C@H](OC(=O)CCCC(=O)O)C(C)(C)[C@@H]2CC[C@]13C

Drug metabolism (Cavia porcellus [10]): Metabolite_Detected | Tmax [11]: 1.46 h | half-life [12]: 18.8 h | MRT last [13]: 14.9 h | IC50 ([1]; read-out: IC50): 2.3 µM | logD [3]: 0.49 | Cmax [19]: 1270 ng/mL | MRT inf [20]: 23.4 h | solubility [21]: Soluble | AUC(0-t) at 48 h [24]: 9340 ng·h/mL | AUC(0-inf) [25]: 10900 ng·h/mL
SMILES: CC1(C)CC[C@]2(C(=O)O)CC[C@]3(C)C(=CC[C@@H]4[C@@]5(C)CC[C@H](OC(=O)c6ccccc6C(=O)O)C(C)(C)[C@@H]5CC[C@]43C)[C@@H]2C1
Activity (Mus musculus [8]): 5.8% | Activity (Mus musculus [2]): 34.2% | Activity (Cavia porcellus [9]): Non-Toxic | Activity (Cavia porcellus [14]): 27.3% | Activity (Cavia porcellus [15]): 32.3% | Activity (Cavia porcellus [16]): 19.8% | Activity (Mus musculus [17]): 29.3% | Activity (Mus musculus [18]): 11.1% | Activity (Cavia porcellus [5]): 40.8% | Activity (Cavia porcellus [22]): Non-Toxic | Activity (Cavia porcellus [23]): 20.3% | Activity (Cavia porcellus [7]): 72.8%

IC50 ([1]; read-out: IC50): 38.9 µM
SMILES: CC1(C)CC[C@]2(C(=O)OCC(=O)O)CC[C@]3(C)C(=CC[C@@H]4[C@@]5(C)CC[C@H](OC(=O)CCCC(=O)O)C(C)(C)[C@@H]5CC[C@]43C)[C@@H]2C1
